From ChEMBL document CHEMBL1146470, “Highly hydroxylated triterpenes from Salvia kronenburgii” (J Nat Prod, 2004)
Converted amounts (≈) assume the structure as drawn.

Tests used:
[1] = tested on: A2780; assay: Cytotoxicity against human A2780 cells; type: functional, cell-based
Method in brief: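 Run on the human ovarian cancer line A2780 by a previously described protocol, with actinomycin D at 2 μg/mL as the positive control.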

[2] = tested on: EKVX; assay: Cytotoxicity against human EKVX cells; type: functional
Method in brief: (§1)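 NCI 60-cell-line panel screen over a 5-log dose range; growth inhibition expressed as log GI50. Preceded by an NCI one-dose primary screen on three lines (H460, MCF7, SF-268) reported as growth percentages.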

[3] = tested on: RXF 393; assay: Cytotoxicity against human RXF393 cells; type: functional; method in brief: as §1
[4] = tested on: T47D; assay: Cytotoxicity against human T47D cells; type: functional; method in brief: as §1
[5] = tested on: NCI-H460; assay: Cytotoxicity against human H460 cells; type: functional
[6] = tested on: MCF7; assay: Cytotoxicity against human MCF7 cells; type: functional
[7] = tested on: SF-268; assay: Cytotoxicity against human SF268 cells; type: functional

## CC1(C)CC[C@]2(C)CC[C@]3(C)C(=C[C@@H](O)[C@@H]4[C@@]5(C)[C@H](O)[C@@H](O)[C@H](O)C(C)(C)[C@@H]5CC[C@]43C)[C@@H]2C1
[1]
  IC50: 27.9 µg/mL (≈ 58.8 µM)

## CC(=O)O[C@H]1[C@H](O)[C@@H](O)[C@]2(C)C3=CC=C4[C@@H]5CC(C)(C)CC[C@]5(C)CC[C@@]4(C)[C@]3(C)CC[C@H]2C1(C)C
[1]
  IC50: 36.9 µg/mL (≈ 74 µM)

## CC(=O)O[C@@H]1C[C@@]2(C)C(=CC[C@]3(C)[C@@H]2[C@H](O)C=C2[C@@H]4[C@@H](C)[C@H](C)CC[C@]4(C)CC[C@]23C)C(C)(C)[C@H]1O
[1]
  IC50: 34.2 µg/mL (≈ 68.6 µM)

## CC(=O)O[C@H]1[C@H](O)[C@@H](O)[C@]2(C)[C@H]3[C@H](O)C=C4[C@@H]5CC(C)(C)CC[C@]5(C)CC[C@@]4(C)[C@]3(C)CC[C@H]2C1(C)C
[1]
  IC50: 38.5 µg/mL (≈ 74.5 µM)

## CC(=O)O[C@H]1[C@H](O)C[C@]2(C)C3=CC=C4[C@@H]5[C@@H](C)[C@@](C)(O)CC[C@]5(C)CC[C@@]4(C)[C@]3(C)CC[C@H]2C1(C)C
[1]
  IC50: 33.3 µg/mL (≈ 66.8 µM)

## CC(=O)O[C@H]1[C@H](O)[C@@H](O)[C@]2(C)[C@H]3C(=O)C=C4[C@@H]5[C@@H](C)[C@H](C)CC[C@]5(C)CC[C@@]4(C)[C@]3(C)CC[C@H]2C1(C)C
[1]
  IC50: 26 µg/mL (≈ 50.5 µM)

## C[C@H]1[C@H](C)CC[C@]2(C)CC[C@]3(C)C(=C[C@@H](O)[C@@H]4[C@@]5(C)[C@H](O)[C@@H](O)[C@H](O)C(C)(C)[C@@H]5CC[C@]43C)[C@H]12
[1]
  IC50: 27.7 µg/mL (≈ 58.3 µM)
[2]
  GI50: 21.9 nM
[3]
  GI50: 363 nM
[4]
  GI50: 18600 nM
[5]
  Activity: -45%
[6]
  Activity: -25%
[7]
  Activity: 18%

## CC(=O)O[C@H]1[C@H](O)[C@@H](O)[C@]2(C)[C@H]3[C@H](O)C=C4[C@@H]5[C@@H](C)[C@H](C)CC[C@]5(C)CC[C@@]4(C)[C@]3(C)CC[C@H]2C1(C)C
[1]
  IC50: 32.5 µg/mL (≈ 62.9 µM)

## CC(=O)O[C@H]1[C@H](O)[C@@H](O)[C@]2(C)C3=CC=C4[C@@H]5[C@@H](C)[C@H](C)CC[C@]5(C)CC[C@@]4(C)[C@]3(C)CC[C@H]2C1(C)C
[1]
  IC50: 37.5 µg/mL (≈ 75.2 µM)

## CC1(C)C[C@H]2C3=C[C@@H](O)[C@@H]4[C@@]5(C)CC[C@H](O)C(C)(C)[C@@H]5CC[C@@]4(C)[C@@]3(C)CC[C@@]2(C)C[C@H]1O [SALVINEMOROL]
[1]
  IC50: 8.6 µg/mL (≈ 18.7 µM)

## C[C@H]1[C@H](C)[C@H]2C3=C[C@@H](O)[C@@H]4[C@@]5(C)CC[C@H](O)C(C)(C)[C@@H]5CC[C@@]4(C)[C@]3(C)CC[C@@]2(C)C[C@H]1O [SALVISTAMINEOL]
[1]
  IC50: 21 µg/mL (≈ 45.8 µM)
